Laboratory results as given in article PMC9720522 (Food Chemistry: X, 2022).
Values after ≈ are worked out from the molar mass of the structure shown.

Assays:
[1] = test system: mAb against AZN (35D1D2); test: indirect competitive ELISA; type: binding, mouse; conditions: ic-ELISA; for Cross-reactivity: CR = IC50 of AZN / IC50 of related analyte × 100; for IC50: coating antigen 0.23 and mAb 0.38 µg/mL
[2] = test system: anti-AZN mAb; test: indirect ICA; type: binding, mouse; conditions: pork extract; strip reader standard curve
Summary of the method: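 AZN standard spiked into treated pork samples at 8, 4, 2, 1, 0.5, 0.25 and 0 ng/g. A set amount of mAb is added to the sample well and held 5 min at room temperature before strip insertion. The T line is AZL-SA-OVA, the C line mouse IgG, and the conjugate pad AuNP-goat anti-mouse IgG.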

Compound	Cross-reactivity [1]	IC50 [1]	IC50, indirect ICA [2]
Cc1cccc(C)c1N=C1NCCCS1 [XYL, xylazine]	<0.035%	˃1000 ng/mL	
O=C(CCCN1CCC(O)(c2ccc(Cl)cc2)CC1)c1ccc(F)cc1 [HAL, haloperidol]	<0.035%		
O=C(CCCN1CCN(c2ccccn2)CC1)c1ccc(F)cc1 [AZN, Azaperone]	100%	0.35 ng/mL (≈ 1.07 nM)	0.74 ng/g
CN(C)CCCN1c2ccccc2Sc2ccc(Cl)cc21 [CHL, Chlorpromazine]	<0.035%	˃1000 ng/mL	
CC(C)NCC(O)COc1cccc2[nH]c3ccccc3c12 (stereo not drawn) [CAR, carazolol]	<0.035%	˃1000 ng/mL	
O=C(CCCN1CC=C(n2c(=O)[nH]c3ccccc32)CC1)c1ccc(F)cc1 [DRO, Droperidol]	<0.035%	˃1000 ng/mL	
